For one assay, the target named is Prothrombin (Homo sapiens, UniProt P00734). In words: Inhibition of thrombin after 20 mins. Put shortly: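 Thrombin in 0.2 M Tris-HCl, pH 8, preincubated with sample (DMSO, 1 mg/mL stock) at 25 °C for 5 min. Z-Gly-Pro-Arg-4MβNA substrate (0.5 mg/mL stock in Tris buffer) then added. Reaction kinetics read at 405 nm, 37 °C, for 20 min; IC50 reported.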
Assay [1] can be described thus: Inhibition of trypsin after 30 mins. Put shortly:
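Trypsin stock 1 mg/mL in 0.05 M Tris-HCl/100 mM NaCl/1 mM CaCl2, pH 7.5. Sample (1 mg/mL DMSO stock) preincubated with enzyme at 37 °C for 10 min. BAPNA substrate (stock in 1:9 DMSO/Tris buffer) then added. Kinetics at 405 nm, 37 °C, for 30 min, giving IC50.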

Assay [2] has as its target Chymotrypsin-like elastase family member 1 (Homo sapiens) (UniProt Q9UNI1). In words: Inhibition of elastase after 20 mins. Put shortly:
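Elastase stock 75 mg/mL in 0.2 M Tris-HCl, pH 8. Sample (1 mg/mL DMSO stock) preincubated with enzyme in buffer at 30 °C for 20 min. N-Suc-Ala-Ala-Ala-p-nitroanilide substrate (1 mg/mL stock in Tris buffer) then added. Kinetics read at 405 nm, 37 °C, for 20 min.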

Assay [3] can be described thus: Inhibition of chymotrypsin after 30 mins. Put shortly:
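Commercial chymotrypsin, 10 mg/mL stock in 0.05 M Tris-HCl/100 mM NaCl/1 mM CaCl2, pH 7.5. Sample (1 mg/mL DMSO stock) preincubated with enzyme in buffer at 37 °C for 10 min. Suc-Gly-Gly-p-nitroanilide substrate (1 mg/mL stock in Tris buffer) then added. Reaction kinetics followed at 405 nm, 37 °C, for 30 min.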

Structures are written as SMILES. Calls of active or inactive are those of the source. The rule behind the calls is not given here.

Chain of Chymotrypsin-like elastase family member 1 (Homo sapiens) (Q9UNI1 whole entry): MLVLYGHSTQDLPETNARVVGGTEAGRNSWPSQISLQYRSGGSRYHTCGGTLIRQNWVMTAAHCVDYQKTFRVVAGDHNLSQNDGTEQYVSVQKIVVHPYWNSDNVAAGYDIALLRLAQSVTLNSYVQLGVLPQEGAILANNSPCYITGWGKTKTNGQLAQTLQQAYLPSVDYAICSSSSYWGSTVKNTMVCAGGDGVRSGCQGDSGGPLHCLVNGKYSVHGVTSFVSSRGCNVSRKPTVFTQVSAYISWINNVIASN

Turning to `CC[C@H](C)[C@@H]1NC(=O)[C@H](Cc2ccccc2)N(C)C(=O)[C@H]([C@@H](C)CC)N2C(=O)[C@H](CC[C@H]2O)NC(=O)[C@H](CCCNC(=N)N)NC(=O)[C@@H](NC(=O)[C@H](O)CO)[C@@H](C)OC1=O`, the outcome (on Prothrombin; in assay [2]; in assay [3]) was inactive. The IC50 in assay [1] was 2.6 µM.

At Prothrombin, `CC[C@H](C)[C@@H]1NC(=O)[C@H](Cc2ccccc2)N(C)C(=O)[C@H]([C@@H](C)CC)N2C(=O)[C@H](CC[C@H]2O)NC(=O)[C@H](CCCN=C(N)N)NC(=O)[C@@H](NC(=O)[C@@H](COS(=O)(=O)O)OS(=O)(=O)O)[C@@H](C)OC1=O` [CYANOPEPTOLIN SS] had an IC50 of 45.2 µM. That is a double-digit micromolar value.

Consider `CC[C@H](C)[C@@H]1NC(=O)[C@H](Cc2ccccc2)N(C)C(=O)[C@H]([C@@H](C)CC)N2C(=O)[C@H](CC[C@H]2OC)NC(=O)[C@H](CCCNC(=N)N)NC(=O)[C@@H](NC(=O)[C@H](O)COS(=O)(=O)O)[C@@H](C)OC1=O`, for which the outcome (on Prothrombin; in assay [2]; in assay [3]) was inactive. Moreover, the IC50 in assay [1] was determined as 1.5 µM.

As to `CC[C@H](C)[C@@H]1NC(=O)[C@H](Cc2ccccc2)N(C)C(=O)[C@H]([C@@H](C)CC)N2C(=O)[C@H](CC[C@H]2O)NC(=O)[C@H](CCCNC(=N)N)NC(=O)[C@@H](NC(=O)[C@H](O)COS(=O)(=O)O)[C@@H](C)OC1=O` [CYANOPEPTOLIN S], the outcome (on Prothrombin; in assay [2]; in assay [3]) was inactive. The compound further yielded an IC50 in assay [1] of 4.1 µM.

Consider `CC[C@H](C)[C@@H]1NC(=O)[C@H](Cc2ccccc2)N(C)C(=O)[C@H]([C@@H](C)CC)N2C(=O)[C@H](CC[C@H]2O)NC(=O)[C@H](CCCNC(=N)N)NC(=O)[C@@H](NC(=O)[C@@H](COS(=O)(=O)O)OS(=O)(=O)O)[C@@H](C)OC1=O` [CYANOPEPTOLIN SS], for which the IC50 in assay [1] was 2.9 µM. Also, the result in assay [2] and in assay [3] was inactive.

Take `CC[C@H](C)[C@@H]1NC(=O)[C@H](Cc2ccccc2)N(C)C(=O)[C@H]([C@@H](C)CC)N2C(=O)[C@H](CC[C@H]2OC)NC(=O)[C@H](CCCNC(=N)N)NC(=O)[C@@H](NC(=O)[C@@H](COS(=O)(=O)O)OS(=O)(=O)O)[C@@H](C)OC1=O`: the outcome (at Prothrombin; in assay [2]; in assay [3]) was inactive. The same compound returned an IC50 in assay [1] of 1.6 µM.

Consider `CC[C@H](C)[C@@H]1NC(=O)[C@H](Cc2ccccc2)N(C)C(=O)[C@H]([C@@H](C)CC)N2C(=O)[C@H](CC[C@H]2O)NC(=O)[C@H](CCCNC(=N)N)NC(=O)[C@@H](NC(=O)[C@@H](CO)OS(=O)(=O)O)[C@@H](C)OC1=O`, for which the result (at Prothrombin; in assay [2]; in assay [3]) was inactive. In assay [1], this compound returned an IC50 of 24.2 µM.

Turning to `CC[C@H](C)[C@@H]1NC(=O)[C@H](Cc2ccccc2)N(C)C(=O)[C@H]([C@@H](C)CC)N2C(=O)[C@H](CC[C@H]2OC)NC(=O)[C@H](CCCNC(=N)N)NC(=O)[C@@H](NC(=O)[C@H](O)CO)[C@@H](C)OC1=O`, the IC50 worked out at 52.9 µM at Prothrombin and 0.6 µM in assay [1]. Besides, the result in assay [2] and in assay [3] was inactive.

In the case of `CC[C@H](C)[C@@H]1NC(=O)[C@H](Cc2ccccc2)N(C)C(=O)[C@H]([C@@H](C)CC)N2C(=O)[C@H](CC[C@H]2OC)NC(=O)[C@H](CCCNC(=N)N)NC(=O)[C@@H](NC(=O)[C@@H](CO)OS(=O)(=O)O)[C@@H](C)OC1=O`, the outcome (at Prothrombin; in assay [2]; in assay [3]) was inactive. Also, in assay [1], the IC50 was 7.4 µM.

Turning to `CC[C@H](C)[C@@H]1NC(=O)[C@H](Cc2ccccc2)N(C)C(=O)[C@H]([C@@H](C)CC)N2C(=O)[C@H](CC[C@H]2OC)NC(=O)[C@H](CCCNC(=N)N)NC(=O)[C@@H](N)[C@@H](C)OC1=O`, the outcome (on Prothrombin; in assay [2]; in assay [3]) was inactive.

The values are drawn from ChEMBL document CHEMBL1154846, “Micropeptins from an Israeli fishpond water bloom of the cyanobacterium Microcystis sp” (J Nat Prod, 2010).
